According to ChEMBL document CHEMBL1132791, “1-Oxacephem-based human chymase inhibitors: discovery of stable inhibitors in human plasma” (Bioorg Med Chem Lett, 2000):

Tests used:
[1] = biological target: T1, Neutrophil elastase (Homo sapiens, UniProt P08246); test: Inhibitory concentration was measured against elastase
T1 sequence (P08246 whole entry): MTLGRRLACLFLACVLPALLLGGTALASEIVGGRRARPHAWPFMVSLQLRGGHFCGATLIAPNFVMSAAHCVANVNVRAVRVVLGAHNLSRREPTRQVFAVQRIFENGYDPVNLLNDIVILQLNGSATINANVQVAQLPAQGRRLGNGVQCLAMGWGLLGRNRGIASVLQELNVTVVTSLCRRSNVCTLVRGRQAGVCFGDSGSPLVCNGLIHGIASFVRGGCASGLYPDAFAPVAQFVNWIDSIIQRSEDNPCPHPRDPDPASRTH

[2] = biological target: T2, Chymase (Homo sapiens, UniProt P23946); test: Inhibition of human Serine protease chymase
T2 sequence (P23946 whole entry): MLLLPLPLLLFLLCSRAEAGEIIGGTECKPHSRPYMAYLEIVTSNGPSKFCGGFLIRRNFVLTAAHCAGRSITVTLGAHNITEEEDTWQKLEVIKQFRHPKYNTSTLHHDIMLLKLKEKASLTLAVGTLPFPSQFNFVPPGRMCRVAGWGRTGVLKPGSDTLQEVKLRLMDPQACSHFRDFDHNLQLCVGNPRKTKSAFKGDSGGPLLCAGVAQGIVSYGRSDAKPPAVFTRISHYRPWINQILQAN

[3] = biological target: Serine protease 1 (Homo sapiens, UniProt P07477); test: Inhibitory concentration was measured against trypsin
[4] = biological target: Prothrombin (Homo sapiens, UniProt P00734); test: Inhibitory concentration was measured against thrombin
[5] = The compound was evaluated for its half-life period; assay type: ADME
In short: (§1)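 Compound, dissolved in DMSO, was spiked into human plasma and incubated at 37 °C. Stability was read as the percentage of intact compound left after 30 min. Half-life in human plasma was taken from this same incubation.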

[6] = biological target: Plasminogen (Rattus norvegicus, UniProt Q01177); test: Inhibitory concentration was measured against plasmin
[7] = biological target: Chymotrypsinogen A (Bos taurus, UniProt P00766); test: Inhibitory concentration was measured against alpha-chymotrypsin
[8] = The percent remaining in human plasma after 30 min was determined; assay type: ADME, cell-free; conditions: read-out: Stability; in short: as §1

Chain of Serine protease 1 (P07477 whole entry): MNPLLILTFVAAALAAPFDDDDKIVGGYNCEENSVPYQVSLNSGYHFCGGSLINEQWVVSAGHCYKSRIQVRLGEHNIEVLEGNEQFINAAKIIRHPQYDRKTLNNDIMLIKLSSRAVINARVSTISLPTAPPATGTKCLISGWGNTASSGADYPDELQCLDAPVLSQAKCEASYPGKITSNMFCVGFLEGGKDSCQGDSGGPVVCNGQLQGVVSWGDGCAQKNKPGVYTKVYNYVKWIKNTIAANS
Chain of Plasminogen (Q01177 97-581 limits assumed): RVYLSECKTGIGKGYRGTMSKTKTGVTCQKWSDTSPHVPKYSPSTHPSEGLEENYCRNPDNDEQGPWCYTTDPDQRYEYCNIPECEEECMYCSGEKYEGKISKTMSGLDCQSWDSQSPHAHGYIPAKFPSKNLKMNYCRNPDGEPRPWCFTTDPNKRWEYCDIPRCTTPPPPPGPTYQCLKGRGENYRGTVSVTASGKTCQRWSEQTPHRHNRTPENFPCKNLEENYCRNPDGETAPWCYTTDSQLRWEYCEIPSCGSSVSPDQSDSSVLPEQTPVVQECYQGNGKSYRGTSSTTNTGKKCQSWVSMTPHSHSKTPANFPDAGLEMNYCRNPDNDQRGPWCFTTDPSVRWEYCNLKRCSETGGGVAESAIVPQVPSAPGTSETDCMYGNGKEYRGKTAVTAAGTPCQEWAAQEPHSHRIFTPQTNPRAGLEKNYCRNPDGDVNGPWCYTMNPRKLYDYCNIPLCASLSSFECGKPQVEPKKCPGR
Chain of Plasminogen (Q01177 582-812 limits assumed): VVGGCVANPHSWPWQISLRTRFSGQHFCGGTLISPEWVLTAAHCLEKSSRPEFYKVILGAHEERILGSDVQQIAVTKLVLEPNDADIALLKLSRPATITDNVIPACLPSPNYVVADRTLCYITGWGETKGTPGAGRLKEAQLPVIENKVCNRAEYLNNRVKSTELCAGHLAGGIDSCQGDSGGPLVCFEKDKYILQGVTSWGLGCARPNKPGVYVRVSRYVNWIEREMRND

SMILES | remaining at 0.5 h [8] [%] | other results
CCOc1ccccc1C(=O)N[C@]1(OC)C(=O)N2C(C(=O)OCc3ccc(C(=O)O)cc3)=C(CSc3nnnn3C)CO[C@@H]21 | 87 | IC50 [1]: 9.5 µM; IC50 [2]: 0.027 µM; IC50 [3]: 2.1 µM; IC50 [4]: 3.6 µM; half-life [5]: 1.5 h; IC50 [6]: > 10 µM; IC50 [7]: 0.16 µM
CO[C@@]1(NC(=O)Cc2ccc(O)cc2)C(=O)N2C(C(=O)OCc3cccc(C)c3)=C(CSc3nnc(C)s3)CO[C@@H]21 | 13 | –
COc1ccccc1C(=O)N[C@]1(OC)C(=O)N2C(C(=O)OC(c3ccccc3)c3ccccc3)=C(CSc3nnnn3C)CO[C@@H]21 | 73 | –
CO[C@@]1(NC(=O)c2ccccc2OC(C)C)C(=O)N2C(C(=O)OCc3ccc(C(=O)O)cc3)=C(CSc3nnnn3C)CO[C@@H]21 | 42 | –
CO[C@@]1(NC(=O)Cc2ccc(O)cc2)C(=O)N2C(C(=O)OC(c3ccccc3)c3ccccc3)=C(CSc3nnnn3C)CO[C@@H]21 | 40 | –
CCCOc1ccccc1C(=O)N[C@]1(OC)C(=O)N2C(C(=O)OCc3ccc(C(=O)O)cc3)=C(CSc3nnnn3C)CO[C@@H]21 | 26 | –
CO[C@@]1(NC(=O)Cc2ccc(O)cc2)C(=O)N2C(C(=O)OCc3cccc(C)c3)=C(CSc3nnnn3C)CO[C@@H]21 | 10 | –
CO[C@@]1(NC(=O)Cc2ccc(O)cc2)C(=O)N2C(C(=O)OCc3cccc(C)c3)=C(CSc3nnnn3CC(=O)O)CO[C@@H]21 | 5 | –
CO[C@@]1(NC(=O)c2ccccc2Oc2ccccc2)C(=O)N2C(C(=O)OCc3ccc(C(=O)O)cc3)=C(CSc3nnnn3C)CO[C@@H]21 | 63 | –
CO[C@@]1(NC(=O)Cc2ccc(N(C)C)cc2)C(=O)N2C(C(=O)OC(c3ccccc3)c3ccccc3)=C(CSc3nnnn3C)CO[C@@H]21 | 53 | –
CO[C@@]1(NC(=O)Cc2ccc(O)cc2)C(=O)N2C(C(=O)OCc3cccc(C)c3)=C(C)CO[C@@H]21 | 59 | IC50 [2]: > 10 µM
COc1ccccc1C(=O)N[C@]1(OC)C(=O)N2C(C(=O)OCc3ccc(C(=O)O)cc3)=C(CSc3nnnn3C)CO[C@@H]21 | 26 | –
CCC(C)Oc1ccccc1C(=O)N[C@]1(OC)C(=O)N2C(C(=O)OCc3ccc(C(=O)O)cc3)=C(CSc3nnnn3C)CO[C@@H]21 (stereo partly drawn) | 39 | –
COc1ccccc1C(=O)N[C@]1(OC)C(=O)N2C(C(=O)OCc3cccc(C)c3)=C(CSc3nnnn3CC(=O)O)CO[C@@H]21 | 11 | half-life [5]: < 0.167 h
